Columns and labels:
[1] = target: T1, ATP-dependent translocase ABCB1 (Homo sapiens, UniProt P08183); test: TP_TRANSPORTER: transepithelial transport (basal to apical) in MDR1-expressing LLC-PK1 cells; type: functional, cell-based; conditions: pig
Outline: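 L-MDR1 cells (LLC-PK1 expressing MDR1) plated at 4×10^5 cells/12-mm well on 3.0 µm polycarbonate Transwell filters, used day 4; resistance ≥200 Ω after blank correction. Serum-free Optimem; [14C]-drug 5 µM added to basal compartment, apical radioactivity sampled at 1, 2, 3, 4 h by scintillation, given as % of total added; parental LLC-PK1 run alongside; mean ± SE, ≥3 experiments.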

[2] = target: ATP-dependent translocase ABCB1 (Mus musculus, UniProt P21447); test: TP_TRANSPORTER: increase in brain concentration in mdr1a(-/-) mouse; type: functional, organism-based; conditions: in vivo
Outline: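 Male mdr1a(-/-) (FVB/TacBR-[KO]mdr1aN7) and matched mdr1a(+/+) FVB/NTacBR mice, 6–12 wk, three per group. [14C]-drug (indinavir 1.5 mg/kg, nelfinavir 3 mg/kg, saquinavir 2 mg/kg) in ethanol/0.9% saline, given i.v. into tail vein over 10 min. At 4 h, isoflurane anesthesia, orbital exsanguination, brain homogenized in 4% BSA. Total radioactivity by scintillation; value is (-/-)/(+/+) ratio of brain levels.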

[3] = target: T1, ATP-dependent translocase ABCB1; test: TP_TRANSPORTER: inhibition of Saquinavir transepithelial transport (basal to apical) (Saquinavir: 5 uM, PSC-833: 1 uM) in Caco-2 cells; type: functional, cell-based; conditions: caco-2, 1 µM
Outline: (§1)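 Caco-2 monolayers on 0.4 µm polycarbonate Transwell filters, plated at 10^5 cells/12-mm well, used on day 4; wells with resistance ≥200 Ω (blank-corrected) used. […] Radioactivity reaching apical side sampled at 1, 2, 3, 4 h, expressed as % of added; mean ± SE, ≥3 experiments.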

[4] = target: T1, ATP-dependent translocase ABCB1; test: TP_TRANSPORTER: inhibition of Nelfinavir transepithelial transport (basal to apical) (Nrlfinavir: 5 uM, PSC-833: 1 uM) in Caco-2 cells; type: functional, cell-based; conditions: caco-2, 1 µM; outline: as §1
[5] = target: T1, ATP-dependent translocase ABCB1; test: TP_TRANSPORTER: inhibition of Indinavir transepithelial transport (basal to apical) (Indinavir: 5 uM, PSC-833: 1 uM) in Caco-2 cells; type: functional, cell-based; conditions: caco-2, 1 µM; outline: as §1

T1 sequence (P08183 whole entry): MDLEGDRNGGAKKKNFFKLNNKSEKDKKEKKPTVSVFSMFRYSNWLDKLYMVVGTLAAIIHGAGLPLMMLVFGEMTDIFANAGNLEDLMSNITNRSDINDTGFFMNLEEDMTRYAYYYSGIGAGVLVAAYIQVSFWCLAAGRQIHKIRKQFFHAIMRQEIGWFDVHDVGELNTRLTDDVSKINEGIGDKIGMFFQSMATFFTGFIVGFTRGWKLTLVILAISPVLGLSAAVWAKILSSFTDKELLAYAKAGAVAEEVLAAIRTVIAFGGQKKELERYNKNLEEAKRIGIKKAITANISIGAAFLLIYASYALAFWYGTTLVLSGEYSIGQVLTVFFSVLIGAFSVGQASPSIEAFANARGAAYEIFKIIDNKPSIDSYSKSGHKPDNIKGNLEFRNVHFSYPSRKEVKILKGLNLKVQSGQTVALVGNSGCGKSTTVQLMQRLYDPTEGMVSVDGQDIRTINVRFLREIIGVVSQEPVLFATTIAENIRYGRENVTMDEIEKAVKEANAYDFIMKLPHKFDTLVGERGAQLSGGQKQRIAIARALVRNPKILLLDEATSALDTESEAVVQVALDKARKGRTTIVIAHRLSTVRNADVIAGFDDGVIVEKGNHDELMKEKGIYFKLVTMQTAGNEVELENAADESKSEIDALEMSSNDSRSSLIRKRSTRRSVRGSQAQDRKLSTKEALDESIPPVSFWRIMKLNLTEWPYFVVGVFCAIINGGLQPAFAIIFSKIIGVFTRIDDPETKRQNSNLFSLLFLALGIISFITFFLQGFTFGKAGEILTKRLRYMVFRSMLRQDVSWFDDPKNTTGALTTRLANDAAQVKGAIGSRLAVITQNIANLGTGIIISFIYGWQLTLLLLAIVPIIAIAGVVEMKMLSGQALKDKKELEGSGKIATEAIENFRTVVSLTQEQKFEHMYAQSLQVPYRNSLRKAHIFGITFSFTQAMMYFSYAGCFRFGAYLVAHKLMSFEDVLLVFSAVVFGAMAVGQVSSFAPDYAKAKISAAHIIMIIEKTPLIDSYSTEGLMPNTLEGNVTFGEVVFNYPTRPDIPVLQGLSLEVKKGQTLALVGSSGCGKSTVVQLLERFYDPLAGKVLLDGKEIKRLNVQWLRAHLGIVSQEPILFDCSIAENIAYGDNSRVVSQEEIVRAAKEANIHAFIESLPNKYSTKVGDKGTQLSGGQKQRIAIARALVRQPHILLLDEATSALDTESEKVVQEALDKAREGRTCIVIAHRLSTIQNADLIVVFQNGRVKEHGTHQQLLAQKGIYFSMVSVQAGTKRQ
Sequence of ATP-dependent translocase ABCB1 (Mus musculus, UniProt P21447) (P21447 whole entry): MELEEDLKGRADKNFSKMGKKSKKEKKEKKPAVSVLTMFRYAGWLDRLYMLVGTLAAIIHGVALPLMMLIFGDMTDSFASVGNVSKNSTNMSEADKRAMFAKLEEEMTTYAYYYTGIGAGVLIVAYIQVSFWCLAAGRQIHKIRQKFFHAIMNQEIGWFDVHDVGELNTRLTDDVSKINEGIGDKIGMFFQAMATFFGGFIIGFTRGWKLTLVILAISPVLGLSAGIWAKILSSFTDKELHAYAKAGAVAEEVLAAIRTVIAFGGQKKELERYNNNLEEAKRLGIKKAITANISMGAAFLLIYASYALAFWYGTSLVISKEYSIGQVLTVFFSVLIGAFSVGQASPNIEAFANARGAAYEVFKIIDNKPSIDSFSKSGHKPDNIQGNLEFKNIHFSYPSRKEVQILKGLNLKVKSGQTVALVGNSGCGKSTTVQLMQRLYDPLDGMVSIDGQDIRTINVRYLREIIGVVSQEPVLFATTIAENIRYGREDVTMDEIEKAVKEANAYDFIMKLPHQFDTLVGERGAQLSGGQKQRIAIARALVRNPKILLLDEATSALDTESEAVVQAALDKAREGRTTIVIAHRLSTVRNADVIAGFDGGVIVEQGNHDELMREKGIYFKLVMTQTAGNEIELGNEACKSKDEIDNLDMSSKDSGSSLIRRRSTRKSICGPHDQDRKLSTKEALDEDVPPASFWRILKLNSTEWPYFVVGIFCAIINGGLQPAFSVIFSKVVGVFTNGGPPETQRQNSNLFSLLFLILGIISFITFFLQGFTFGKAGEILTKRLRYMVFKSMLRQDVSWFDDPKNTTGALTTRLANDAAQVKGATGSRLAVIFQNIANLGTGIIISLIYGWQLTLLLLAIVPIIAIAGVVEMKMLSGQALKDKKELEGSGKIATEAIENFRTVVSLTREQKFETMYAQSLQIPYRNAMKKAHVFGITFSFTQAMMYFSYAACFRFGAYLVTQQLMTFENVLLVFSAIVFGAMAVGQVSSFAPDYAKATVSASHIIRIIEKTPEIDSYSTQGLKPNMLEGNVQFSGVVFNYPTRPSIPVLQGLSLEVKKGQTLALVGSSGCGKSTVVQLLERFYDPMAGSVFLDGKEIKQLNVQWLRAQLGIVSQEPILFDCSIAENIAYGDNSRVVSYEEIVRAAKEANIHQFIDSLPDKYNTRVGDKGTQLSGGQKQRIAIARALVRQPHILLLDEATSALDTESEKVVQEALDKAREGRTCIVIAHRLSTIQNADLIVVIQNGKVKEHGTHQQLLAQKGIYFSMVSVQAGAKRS

| SMILES | Activity [1] | Activity [2] | Activity [3] | Activity [4] | Activity [5] |
| --- | --- | --- | --- | --- | --- |
| CC(C)(C)NC(=O)[C@@H]1CN(Cc2cccnc2)CCN1C[C@@H](O)C[C@@H](Cc1ccccc1)C(=O)N[C@H]1c2ccccc2C[C@H]1O.O | substrate [+] | substrate [+] |  |  |  |
| Cc1c(O)cccc1C(=O)N[C@@H](CSc1ccccc1)[C@H](O)CN1C[C@H]2CCCC[C@H]2C[C@H]1C(=O)NC(C)(C)C | substrate [+] | substrate [+] |  |  |  |
| C/C=C/C[C@@H](C)C(=O)[C@H]1C(=O)N[C@@H](C(C)C)C(=O)N(C)CC(=O)N(C)[C@@H](CC(C)C)C(=O)N[C@@H](C(C)C)C(=O)N(C)[C@@H](CC(C)C)C(=O)N[C@@H](C)C(=O)N[C@H](C)C(=O)N(C)[C@@H](CC(C)C)C(=O)N(C)[C@@H](CC(C)C)C(=O)N(C)[C@@H](C(C)C)C(=O)N1C [VALSPODAR] |  |  | inhibitor [+] | inhibitor [+] | inhibitor [+] |
| CC(C)(C)NC(=O)[C@@H]1C[C@@H]2CCCC[C@@H]2CN1C[C@@H](O)[C@H](Cc1ccccc1)NC(=O)[C@H](CC(N)=O)NC(=O)c1ccc2ccccc2n1 |  | substrate [+] |  |  |  |

— ChEMBL document CHEMBL2074309, “The drug transporter P-glycoprotein limits oral absorption and brain entry of HIV-1 protease inhibitors” (J Clin Invest, 1998)
